From article PMC12694607 (RSC Chemical Biology, 2025)
≈ marks a conversion by molar mass, not a printed value. Non-standard residues stand in square brackets, D forms with d. Residues, ends and D or L forms follow the SMILES beside them. *: point of attachment. FITC = O=C1OC2(c3ccc(O)cc3Oc3cc(O)ccc32)c2ccc(NC(=S)*)cc21; Pra = C#CC[C@H](N)C(=O)O; βAla = NCCC(=O)O

Experiment: Dynamic light scattering
Type: physicochemical
Settings: PBS with 1% DMSO
Outline: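 Salicylaldehyde-tagged peptide and its alkyne precursor were dissolved in DMSO at several concentrations, then diluted 1:100 into PBS. Final samples were 5 µM, 125 nM and 10 nM in PBS (+1% DMSO). Aggregation was assessed by dynamic light scattering.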

C#CC[C@H](NC(=O)[C@H](Cc1ccccc1)NC(=O)CCNC(=S)Nc1ccc2c(c1)C(=O)OC21c2ccc(O)cc2Oc2cc(O)ccc21)C(=O)N[C@@H](C)C(=O)N[C@@H](CC(C)C)C(=O)N[C@@H](CC(=O)O)C(=O)N[C@@H](Cc1c[nH]c2ccccc12)C(=O)N[C@@H](CO)C(=O)N[C@@H](Cc1c[nH]c2ccccc12)C(=O)N[C@@H](CC(C)C)C(=O)N[C@@H](CCC(N)=O)C(=O)N[C@H](C(=O)N[C@@H](CCC(=O)O)C(N)=O)[C@@H](C)O [Compound 6] ({FITC-βAla}-F[Pra]ALDWSWLQTE-NH2)
solubility kinetic: 0.125 µM (≈ 0.244 µg/mL)
